How the values were obtained:
[1] = test system: PC-3 cells; experiment: PMA induced cytoskeletal remodeling assay; assay type: cell-based; settings: PC-3, serum starved 24 h, 5 μM peptide 4 h, 500 nM PMA 45 min
[2] = test system: PKC; experiment: PKC substrate phosphorylation assay; assay type: cell-based; settings: serum starved PC-3, 1, 2.5, 5 μM peptide 4 h, PMA 5 min; n = 3
In short: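 Serum-starved PC-3 cells were exposed to the test compound (1, 2.5 or 5 μM) or DMSO vehicle for 4 h. A catalytic PKC inhibitor reference was given at 500 nM for 90 min. Cells were then stimulated with 500 nM PMA for 5 min, harvested and analysed by western blot for PKC substrate phosphorylation; n = 3.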

[3] = target: Protein kinase C alpha type (Homo sapiens, UniProt P17252); experiment: Proteomic mass spectrometry of biotin-streptavidin pulldown; assay type: binding; settings: 5 µM biotin labeled peptide, A549 lysate, LC-MS/MS
In short: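 Cell lysates were incubated for four hours with 5 μM biotin-labeled test compound or the corresponding scrambled control, with DMSO-treated lysate as negative control. Streptavidin–agarose beads were used for pulldown, and the eluates were analysed by mass spectrometry.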

[4] = test system: PC-3 cells; experiment: Peptide uptake assay; assay type: cell-based; settings: 5 μM FAM-labeled peptide, 4 h, fixed cells, fluorescence microscopy
In short: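 PC-3 cells were incubated with 5 μM 5(6)-carboxyfluorescein-labeled test compound for four hours, then imaged by fluorescence microscopy to assess intracellular distribution.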

Row | Substance | cell morphology after PMA stimulation (phase contrast) [1] | phosphorylated PKC substrates (anti-PKC p-Serine substrate western blot) [2] | Present in pulldown: Protein kinase C alpha type (PRKCA) [3] | cellular uptake / cell permeability [4]
1 | (5/6 FAM) - β-Ala - KAS(Nle)LCFKRRK*AAK*LK (sidechain bridge or staple) [CSTAD5] | predominantly maintained a flat, elongated morphology | dose dependent reduction | present | considerable permeation
2 | (5/6 FAM) - β-Ala - KAS(Nle)LCFKRRKK*AKA*K (sidechain bridge or staple) [CSTAD6] | predominantly maintained a flat, elongated morphology | dose dependent reduction |  | considerable permeation

From publication PMC8341804 (RSC Chemical Biology, 2021)
